An excerpt weighted towards active compounds, which were near 1.3% of everything screened.
NR2E3 ag-1: agonists of human NR2E3 nuclear receptor; CHO-S Gal4-NCOR/VP16-NR2E3 two-hybrid, luciferase; Q9Y5X4; inhibition of corepressor binding, % at 3.98 µM; 0.35% of 360,000 active;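 active = inhibition above the mean of all tested compounds plus 3 SD, cut at about 70% in these data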;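 note: 0% = DMSO with NR2E3 transfected cells and 100% = cells lacking NR2E3 construct; higher means lower luciferase signal from less NR2E3 corepressor binding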
Target sequence (Q9Y5X4 whole entry, looked up, the tested form may be a part): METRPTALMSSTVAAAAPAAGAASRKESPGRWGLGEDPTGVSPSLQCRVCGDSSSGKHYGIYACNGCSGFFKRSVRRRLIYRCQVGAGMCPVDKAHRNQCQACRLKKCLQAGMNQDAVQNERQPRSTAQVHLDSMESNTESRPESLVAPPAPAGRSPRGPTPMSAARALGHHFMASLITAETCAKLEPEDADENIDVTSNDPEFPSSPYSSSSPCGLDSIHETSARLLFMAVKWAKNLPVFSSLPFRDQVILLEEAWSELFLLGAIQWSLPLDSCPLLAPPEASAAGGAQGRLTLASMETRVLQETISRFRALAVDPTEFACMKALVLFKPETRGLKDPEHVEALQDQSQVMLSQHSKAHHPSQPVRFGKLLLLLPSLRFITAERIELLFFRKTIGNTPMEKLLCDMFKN
NR2E3 ag-2: agonists of human nuclear receptor NR2E3. GST-NR2E3/biotin-RetCOR TR-FRET, 1536-well. Q9Y5X4. AID 2300. inhibition of corepressor binding, % at 4.78 µM. 0.12% of 320,000 active;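 active = percent inhibition above the cutoff of mean plus 3 SD of all tested compounds, set per screening campaign, cut at about 20% in these data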;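 note: 0% = DMSO wells and 100% = biotin wells as full block of FRET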
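Test system – NR2E3–RetCOR corepressor complex · Quantity – NR2E3 fusion 1.35 nM · Buffer or medium – Tris pH 7.5 · Incubation – Compound–protein incubation for 5 h at 4 °C · Technique – TR-FRET, Eu(K)-anti-GST donor, streptavidin-D2 acceptor, ex 340, em 617/671 nm · Evaluation – percent inhibition of 671/617 nm emission ratio versus biotin and DMSO controls · Plate – 1536-well format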
EP2 mod: modulates human prostaglandin E2 receptor EP2 signaling; P43116; EP2-expressing cells, cAMP HTRF FRET, PGE2 co-stimulation; induction, % at 25 µM; 0.83% of 260,000 active;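 active = compounds whose cAMP rise, as percent of the full-agonist control response, exceeds 60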;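 note: rat C6 glioma line stably carrying human EP2 under a CMV promoter; the protocol text gives 20 µM as final concentration; 100% = response of wells given 1 µM PGE2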
Furin inhibitor: human furin inhibition; inhibition, % at 20 µM or 30 µM; purified furin, fluorogenic substrate cleavage; P09958; 0.061% of 220,000 active; in the data active = inhibition above about 25%
PGE2 EP2 inh: blocks the human prostaglandin E2 receptor EP2 | P43116 | inhibition, % at 25 µM | 0.52% of 260,000 active | C6 glioma cells expressing human EP2, cAMP TR-FRET; cells stimulated with saturating PGE2;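 active = percent inhibition above 40 after rounding to a whole number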;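 note: rat C6 glioma host cells with rolipram phosphodiesterase inhibitor present; the protocol text gives 20 µM as final concentration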
JMJD2C inh: blocks human GASC-1 demethylase activity; Q9H3R0; GST-JMJD2C(1-420) H3K9me3 demethylation, DELFIA europium; inhibition, % at 2.35 µM; 0.069% of 330,000 active; AID 2099;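 active = more than half of a compound's replicate wells show inhibition beyond 50%, single wells judged on their own value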;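 note: signal counts dimethyl H3K9 product captured on neutravidin plate; 0% = median of DMSO wells and 100% = 0.3 times that DMSO median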
Numbers without * were called inactive; . = no result shown; ! = a repeat was not active.

SMILES	NR2E3 ag-1	NR2E3 ag-2	EP2 mod	Furin inhibitor	PGE2 EP2 inh	JMJD2C inh
Cc1ccc(-n2c3c(cc(C(=O)NCCCN(C)C)c2=O)C(=O)CC(C)(C)C3)cc1	.	.	-14	.	8	.
COC(=O)c1[nH]c2ccc(F)cc2c1NS(=O)(=O)c1ccc(F)c(C)c1	-15	0	50	-12	8	13
COCCCNC(=S)N1CCN(c2nc(-c3ccccc3)cs2)CC1	-1	3	.	.	.	-1
O=C1c2ccccc2C(=O)N1c1ccc(Cc2ccc(N3C(=O)c4ccccc4C3=O)cc2)cc1	.	.	15	.	49*	.
O=[N+]([O-])c1ccc(C2=Nn3c(nnc3-c3ccc(Cl)cc3)SC2)o1	.	.	-31	.	73*	.
COC(=O)C1=NN(c2ccccc2)C2(S1)SC(C(C)=O)=C(C)N2c1ccccc1 (stereo unspecified)	12	-1	37	-35	3	-12
Cc1ccc(NS(=O)(=O)c2ccc(-c3cnc(C4CC4)o3)cc2)cc1	37	-4	.	.	.	-31
COc1cccc2cc(-c3nc(-c4cccs4)cs3)c(=O)oc12	-148	1	53	-7	19	-9
Cc1sc2ncnc(SCC(=O)Nc3ccccc3-c3ccccc3)c2c1C	.	.	84*	.	5	.
CC1=C(CC[C@H](C)CO)O[C@@H]2C[C@@H]3[C@H]4CC[C@H]5C[C@@H](O)CC[C@]5(C)[C@@H]4CC(=O)[C@@]3(C)[C@H]12	.	.	24	.	65*	.
N#CC1(Cc2ccc(Cl)cc2)c2ccccc2C=CN1C(=O)c1ccccc1 (stereo unspecified)	-39	0	63*	0	18	0
CC1CC(C)CN(C(=O)C(Cc2ccccc2)n2cccc2)C1 (stereo unspecified)	-24	-1	62*	-13	8	-7
COc1ccc(C2(O)CN(c3ccccc3)C3=[N+]2CCS3)cc1OC (stereo unspecified)	-19	2	17	-8	9	25
Cc1cc(C)c2c(=O)n(CC(=O)Nc3cccc(Cl)c3C)sc2n1	5	-1	-68	-17	44*	3
CCOc1ccccc1NC(=O)c1nc(-c2ccccc2)oc1C	-31	-3	63*	-31	6	-7
Cc1ccsc1CN(CCCN1CCOCC1)Cc1ccc2ncccc2c1	.	.	-3	.	3	.
Cc1ccc(NC(=O)c2ccc(Cl)c(N3C(=O)C=CC3=O)c2)cc1	-37	0	-38	-6	125*	-4
COc1ccc(NC(=O)CN2CCC(NC(=O)c3ccc(F)cc3)CC2)c(OC)c1	.	.	-96	.	9	.
CCOC(=O)c1cc2c(ccn2C)n1Cc1ccccc1Cl	3	-1	63*	-6	7	-19
CCCc1nc(SCC(=O)NC(C)(C)C)c2ccccc2n1	.	.	25	.	8	.
COc1cc2c(cc1OC)CN(c1ccc3ccccc3n1)CC2	-59	7	.	.	.	-5
CN(CC(=O)NCC(=O)Nc1ccc(F)cc1)CC(=O)Nc1ccc(Cl)c(C(F)(F)F)c1	-14	.	.	.	.	.
CC1CCN(S(=O)(=O)c2ccc3[nH]c(=O)[nH]c3c2)CC1	-35	2	-16	.	6	58*
Nc1nc(N)c(-c2cccc(C(F)(F)F)c2)c(Cc2cccc(C(F)(F)F)c2)n1	38	.	-44	.	62*	.
COc1ccc(NC(=S)N(CCO)Cc2cc3cc4c(cc3[nH]c2=O)OCO4)cc1	.	.	-32	.	8	.
SMILES	NR2E3 ag-1	NR2E3 ag-2	EP2 mod	Furin inhibitor	PGE2 EP2 inh	JMJD2C inh
O=[N+]([O-])c1cnc(Sc2ccncn2)c([N+](=O)[O-])c1	-7	.	.	.	.	.
CC[C@]12c3[nH]c4ccccc4c3CCN1C(=O)C(CC(=O)NCCCOC)C[C@@H]2C(=O)N1CCN(C(=O)C2CC2)CC1 (stereo partly specified)	-4	.	.	.	.	53*
CCOc1ccc(/C=C2/Sc3ccc(C(=O)N4CCOCC4)cc3N(C)C2=O)cc1OC	4	-1	.	.	.	-36
Cc1nc2ccc(NS(=O)(=O)c3ccccc3F)cc2s1	32	-1	.	.	.	-9
O=C(N=Nc1c(O)[nH]c2ccccc12)Nc1ccccc1	-106	.	.	.	.	.
Cc1c(NC(=O)Nc2c(Cl)cccc2Cl)c(=O)n(-c2ccccc2)n1C	7	4	11	-18	48*!	21
COc1ccc(C(=O)CSc2nnc3cc(C)c4ccccc4n23)cc1	.	.	-27	.	17	.
O=C(CSc1nc2ccccc2s1)c1sc2sc3ccccc3[n+]2c1O	.	.	-4	.	66*	.
CCN(CC)CC[n+]1ccc2c(C)c3[nH]c4ccccc4c3c(C)c2c1	.	.	-41	.	58*	.
CCN1/C(=C/C=C/C=C/c2sc3ccccc3[n+]2CC)Sc2ccccc21	.	-123	-64	1	50*	-8
S=c1[nH]nc(C2CCCCC2)n1/N=C/c1ccc(Br)s1	-13	2	63*	-14	7	-2
Cc1cc2n(n1)C(c1cccc(O)c1O)Nc1ccccc1-2 (stereo unspecified)	.	.	-4	.	8	.
NC(=O)c1sc2nc3c(c(-c4ccco4)c2c1N)CCCC3	-55	-1	22	-19	6	-6
Cc1ccc(C(=O)O/N=C(\N)c2ccccn2)cc1	-75	1	.	.	.	32
N#C/C(=C\NC(=S)c1ccncc1)c1nc2ccccc2s1	.	.	0	.	53*	.
Cc1cc2cc(C(c3nnnn3C(C)(C)C)N3CCN(Cc4ccccc4)CC3)c(=O)[nH]c2cc1C (stereo unspecified)	.	.	11	.	91*	.
O=C(CN1CCC(O)(c2ccccn2)CC1)NCCc1ccc(F)cc1	.	.	-19	.	13	.
FC(F)(F)c1cn2c(n1)CN(Cc1nnnn1Cc1ccco1)CC2	.	.	3	.	.	.
CN(C)S(=O)(=O)c1ccc(-c2csc(N/N=C/c3ccco3)n2)cc1	-2	-2	-51	-23	47*	-6
Nc1[nH]c(=S)[nH]c(=O)c1N=Nc1c(Br)cc(S(N)(=O)=O)cc1Br	.	.	3	.	51*	.
CCC(=O)N(CCC(c1ccccc1)c1ccco1)Cc1cccs1 (stereo unspecified)	-26	1	46	-8	8	64
N=C1/C(=C\c2ccc(-c3cccc(C(=O)O)c3)o2)C(=O)N=C2SC=C(c3ccccc3)N12	-30	2	-50	-3	59*	5
C[C@H]1[C@H](C)CC[C@]2(C(=O)O)CC[C@]3(C)C(=CC[C@@H]4[C@@]5(C)C[C@@H](O)[C@H](O)C(C)(C)[C@@H]5CC[C@]43C)[C@H]12	94*	3	18	-29	20	-6
O=C(CN1CCC(c2nc3ccccc3s2)CC1)Nc1ccc(Br)cc1	.	.	-77	.	37	.
C=C(C)C1Cc2c(C)nn(-c3ccccc3)c2C1 (stereo unspecified)	0	-2	61*	-23	11	13
COc1cccc(C(=O)COc2ccccc2-c2ccccc2)c1	-21	-1	61*	-14	8	3
CC1=CC(C)(C)N(C(=O)c2ccccc2)c2ccc(C)cc21	-8	.	12	-14	.	-1
COc1ccc(C(=O)NC(=S)Nc2ccc(S(=O)(=O)Nc3cc(OC)nc(OC)n3)cc2)cc1	15	5	.	.	.	-3
Clc1ccc2c(NCc3cccs3)ncnc2c1	19	0	.	.	.	-1
O=C(NC1CCCC1)c1ccccc1OCc1ccccc1	-16	1	62*	-17	8	15

Compound activity as filed in PubChem.
